Source: ChEMBL document CHEMBL3769403, “Carbonic anhydrase activators: Activation of the β-carbonic anhydrase from Malassezia globosa with amines and amino acids” (Bioorg Med Chem Lett, 2016)

System: Malassezia globosa
Settings: 10 uM

Compound | kcat
NCCc1c[nH]cn1 | 18.5 ×10⁵ /s

System: Malassezia globosa
Test: Activation of Malassezia globosa beta-carbonic anhydrase incubated for 15 mins prior to testing by stopped flow CO2 hydrase method
Settings: not given
In short: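 Recombinant M. globosa β-CA (12.1 nM in assay; enzymes 10-14 nM) preincubated with activator 15 min at room temperature. CO2 hydration followed 10 s at 25 °C by stopped-flow, phenol red 0.2 mM at 557 nm, 20 mM Tris pH 8.3, 20 mM NaClO4; CO2 0.17-17 mM. Initial velocities from the first 5-10% of at least six traces, uncatalyzed rate subtracted; KA from the competitive steady-state equation; mean of 3 assays.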

Compound | KA
NCCN1CCOCC1 | 5.82 µM
N[C@@H](Cc1c[nH]c2ccccc12)C(=O)O | 10.1 µM
NCc1ccccn1 | 6.12 µM
N[C@H](Cc1c[nH]c2ccccc12)C(=O)O | 12.5 µM
N[C@H](Cc1c[nH]cn1)C(=O)O | 18.1 µM
NCCN1CCNCC1 | 0.81 µM
NCCc1c[nH]c2ccc(O)cc12 | 14.2 µM
Nc1ccc(C[C@H](N)C(=O)O)cc1 | 13.4 µM
N[C@H](Cc1ccccc1)C(=O)O | 10.7 µM
N[C@H](Cc1ccc(O)cc1)C(=O)O | 25.1 µM
N[C@@H](Cc1c[nH]cn1)C(=O)O | 29.3 µM
NCCc1ccccn1 | 7.3 µM
CNC[C@H](O)c1ccc(O)c(O)c1 | 0.72 µM
N[C@@H](Cc1ccc(O)c(O)c1)C(=O)O | 8.31 µM
NCCc1c[nH]cn1 | 10.9 µM
NCCc1ccc(O)c(O)c1 | 9.43 µM
N[C@H](Cc1ccc(O)c(O)c1)C(=O)O | 13.7 µM
N[C@@H](Cc1ccccc1)C(=O)O | 34.1 µM
N[C@@H](Cc1ccc(O)cc1)C(=O)O | 15.7 µM
